Laboratory results reported in ChEMBL document CHEMBL4715736, “Identification of anticancer agents based on the thieno[2,3-b]pyridine and 1H-pyrazole molecular scaffolds” (2016).

What follows are molecules tested on MCF7 (assay: Growth inhibition of human MCF7 cells assessed as cell growth at 0.01 uM incubated for 48 hrs by sulforhodamine B assay relative to control). Conditions: read-out: Activity.
Type: functional

Row | Compound | growth at 0.01 µM
1 | Cc1cc(C)c(NC(=O)c2sc3nc4c(cc3c2N)CN(Cc2ccccc2)CC4)c(C)c1 | 86%

The molecules below were run on SK-MEL-28 (assay: Growth inhibition of human SK-MEL-28 cells assessed as cell growth at 1 uM incubated for 48 hrs by sulforhodamine B assay relative to control). Conditions: read-out: Activity.
Type: functional

Row | Compound | growth at 1 µM
2 | Cc1cc(C)c(NC(=O)c2sc3nc4c(cc3c2N)CN(Cc2ccccc2)CC4)c(C)c1 | 70%

Each molecule was assayed on RXF 393 (assay: Growth inhibition of human RXF 393 cells assessed as cell growth at 100 uM incubated for 48 hrs by sulforhodamine B assay relative to control). Conditions: read-out: Activity.
Type: functional

Row | Compound | growth at 100 µM
3 | Cc1cc(C)c(NC(=O)c2sc3nc4c(cc3c2N)CN(Cc2ccccc2)CC4)c(C)c1 | -15%

The molecules below were run on HCT-15 (assay: Growth inhibition of human HCT-15 cells assessed as cell growth at 0.01 uM incubated for 48 hrs by sulforhodamine B assay relative to control). Conditions: read-out: Activity.
Type: functional

Row | Compound | growth at 0.01 µM
4 | Cc1cc(C)c(NC(=O)c2sc3nc4c(cc3c2N)CN(Cc2ccccc2)CC4)c(C)c1 | 93%

What follows are molecules tested on COLO 205 (assay: Growth inhibition of human COLO 205 cells assessed as cell growth at 0.1 uM incubated for 48 hrs by sulforhodamine B assay relative to control). Conditions: read-out: Activity.
Type: functional
In short: (§1)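 NCI Developmental Therapeutics Program NCI60 panel. Compounds that were active in the 10 µM one-dose screen went on to dose–response testing. Growth at each concentration is expressed relative to untreated control (100%). GI50 (concentration giving 50% of maximal inhibition of proliferation) and TGI (concentration giving total growth inhibition) were derived from the curves.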

Row | Compound | growth at 0.1 µM
5 | Cc1cc(C)c(NC(=O)c2sc3nc4c(cc3c2N)CN(Cc2ccccc2)CC4)c(C)c1 | 104%

What follows are molecules tested on OVCAR-4 (assay: Growth inhibition of human OVCAR-4 cells assessed as cell growth at 0.1 uM incubated for 48 hrs by sulforhodamine B assay relative to control). Conditions: read-out: Activity.
Type: functional

Row | Compound | growth at 0.1 µM
6 | Cc1cc(C)c(NC(=O)c2sc3nc4c(cc3c2N)CN(Cc2ccccc2)CC4)c(C)c1 | 94%

These molecules were tested on Malme-3M (assay: Growth inhibition of human Malme-3M cells assessed as cell growth at 1 uM incubated for 48 hrs by sulforhodamine B assay relative to control). Conditions: read-out: Activity.
Type: functional

Row | Compound | growth at 1 µM
7 | Cc1cc(C)c(NC(=O)c2sc3nc4c(cc3c2N)CN(Cc2ccccc2)CC4)c(C)c1 | 76%

Each molecule was assayed on U-251 (assay: Growth inhibition of human U-251 cells assessed as cell growth at 0.01 uM incubated for 48 hrs by sulforhodamine B assay relative to control). Conditions: read-out: Activity.
Type: functional

Row | Compound | growth at 0.01 µM
8 | Cc1cc(C)c(NC(=O)c2sc3nc4c(cc3c2N)CN(Cc2ccccc2)CC4)c(C)c1 | 99%

These molecules were tested on BT-549 (assay: Growth inhibition of human BT-549 cells incubated for 48 hrs by sulforhodamine B assay). Conditions: not given.
Type: functional
In short: as §1

Row | Compound | GI50 | TGI
9 | Cc1cc(C)c(NC(=O)c2sc3nc4c(cc3c2N)CN(Cc2ccccc2)CC4)c(C)c1 | 4.05 µM | 57.6 µM

Same assay, conditions: read-out: LC50 (the source's name)

Row | Compound | CC50
10 | Cc1cc(C)c(NC(=O)c2sc3nc4c(cc3c2N)CN(Cc2ccccc2)CC4)c(C)c1 | > 100 µM

What follows are molecules tested on HT-29 (assay: Growth inhibition of human HT-29 cells assessed as cell growth at 0.1 uM incubated for 48 hrs by sulforhodamine B assay relative to control). Conditions: read-out: Activity.
Type: functional

Row | Compound | growth at 0.1 µM
11 | Cc1cc(C)c(NC(=O)c2sc3nc4c(cc3c2N)CN(Cc2ccccc2)CC4)c(C)c1 | 100%

The molecules below were run on IGROV-1 (assay: Growth inhibition of human IGROV-1 cells assessed as cell growth at 0.01 uM incubated for 48 hrs by sulforhodamine B assay relative to control). Conditions: read-out: Activity.
Type: functional

Row | Compound | growth at 0.01 µM
12 | Cc1cc(C)c(NC(=O)c2sc3nc4c(cc3c2N)CN(Cc2ccccc2)CC4)c(C)c1 | 101%

The molecules below were run on HCT-15 (assay: Growth inhibition of human HCT-15 cells assessed as cell growth at 100 uM incubated for 48 hrs by sulforhodamine B assay relative to control). Conditions: read-out: Activity.
Type: functional

Row | Compound | growth at 100 µM
13 | Cc1cc(C)c(NC(=O)c2sc3nc4c(cc3c2N)CN(Cc2ccccc2)CC4)c(C)c1 | 4%

The molecules below were run on OVCAR-5 (assay: Growth inhibition of human OVCAR-5 cells assessed as cell growth at 1 uM incubated for 48 hrs by sulforhodamine B assay relative to control). Conditions: read-out: Activity.
Type: functional

Row | Compound | growth at 1 µM
14 | Cc1cc(C)c(NC(=O)c2sc3nc4c(cc3c2N)CN(Cc2ccccc2)CC4)c(C)c1 | 97%

Each molecule was assayed on MOLT-4 (assay: Growth inhibition of human MOLT-4 cells assessed as cell growth at 0.1 uM incubated for 48 hrs by sulforhodamine B assay relative to control). Conditions: read-out: Activity.
Type: functional

Row | Compound | growth at 0.1 µM
15 | Cc1cc(C)c(NC(=O)c2sc3nc4c(cc3c2N)CN(Cc2ccccc2)CC4)c(C)c1 | 98%

What follows are molecules tested on SNB-75 (assay: Growth inhibition of human SNB-75 cells assessed as cell growth at 1 uM incubated for 48 hrs by sulforhodamine B assay relative to control). Conditions: read-out: Activity.
Type: functional

Row | Compound | growth at 1 µM
16 | Cc1cc(C)c(NC(=O)c2sc3nc4c(cc3c2N)CN(Cc2ccccc2)CC4)c(C)c1 | 79%

The molecules below were run on NCI-H322M (assay: Growth inhibition of human NCI-H322M cells assessed as cell growth at 0.1 uM incubated for 48 hrs by sulforhodamine B assay relative to control). Conditions: read-out: Activity.
Type: functional

Row | Compound | growth at 0.1 µM
17 | Cc1cc(C)c(NC(=O)c2sc3nc4c(cc3c2N)CN(Cc2ccccc2)CC4)c(C)c1 | 97%

These molecules were tested on OVCAR-8 (assay: Growth inhibition of human OVCAR-8 cells assessed as cell growth at 100 uM incubated for 48 hrs by sulforhodamine B assay relative to control). Conditions: read-out: Activity.
Type: functional

Row | Compound | growth at 100 µM
18 | Cc1cc(C)c(NC(=O)c2sc3nc4c(cc3c2N)CN(Cc2ccccc2)CC4)c(C)c1 | 14%

Each molecule was assayed on NCI/ADR-RES (assay: Growth inhibition of human NCI/ADR-RES cells assessed as cell growth at 0.01 uM incubated for 48 hrs by sulforhodamine B assay relative to control). Conditions: read-out: Activity.
Type: functional

Row | Compound | growth at 0.01 µM
19 | Cc1cc(C)c(NC(=O)c2sc3nc4c(cc3c2N)CN(Cc2ccccc2)CC4)c(C)c1 | 104%

Each molecule was assayed on KM12 (assay: Growth inhibition of human KM12 cells assessed as cell growth at 100 uM incubated for 48 hrs by sulforhodamine B assay relative to control). Conditions: read-out: Activity.
Type: functional

Row | Compound | growth at 100 µM
20 | Cc1cc(C)c(NC(=O)c2sc3nc4c(cc3c2N)CN(Cc2ccccc2)CC4)c(C)c1 | -9%
